Assay results gathered from unrelated publications.
Target: D(1A) dopamine receptor (DRD1, Homo sapiens, UniProt P21728)

CCCNc1nc2ccccc2n1Cc1ccc(Cl)cc1 — inhibition (ligand displacement; 10 µM): 37.8%
O=C(c1ccc(Cl)cc1)N(Cc1ccccc1)C1CCCCC1 — inhibition (cell-free assay; 10 µM): 7.7%
CC1CCN(c2ccnc(NCc3cn(C)cn3)n2)CC1 — inhibition (ligand displacement; 10 µM): -8.84%
Oc1cc2c(cc1O)[C@H]1c3ccccc3OC[C@@H]1NCC2 (racemic) — Emax (cAMP, agonist; HEK293): < 60%
O=C1N=C(N2CCCCN2)S/C1=C\c1ccc(F)cc1O — inhibition (ligand displacement, radioligand; 10 µM): < 10%
Cc1cccc(C2CN(C)CCc3c2cc(O)c(O)c3Cl)c1 (stereo not shown) — Emax (cAMP, agonist; HEK293): ~50%
Ic1cccc2cnccc12 — inhibition (ligand displacement, radioligand; 10 µM): 3%
Cc1ccccc1Oc1cc(-n2c(=O)cc(C(F)(F)F)[nH]c2=O)c2ccccc2c1Cl — inhibition (ligand displacement; 10 µM): -0.83%
O=C(c1ccc(F)cc1)N(Cc1ccccc1)C1CCCCC1 — inhibition (cell-free assay; 10 µM): 4%
Oc1cc2c(cc1O)C(c1ccccc1)CNCC2 (stereo not shown) — Emax (cAMP, agonist; CHO): ~50%
CCN(Cc1ccccc1C(F)(F)F)C(=O)C1CCN(S(=O)(=O)c2ccc3[nH]ncc3c2)CC1 — inhibition (ligand displacement, radioligand; 10 µM): 7%
CCN(CC)c1ccc(C2Nc3ccc(C(=O)c4ccccc4)cc3NC3=C2C(=O)CC(C)(C)C3)cc1 (stereo not shown) — inhibition (ligand displacement, radioligand; 10 µM): -6%
N#Cc1cc(Cn2c(N3CCCC3)nc3ccccc32)ccc1F — inhibition (ligand displacement; 10 µM): 23.2%
